This assay has as its target T1, Excitatory amino acid transporter 3 (Homo sapiens, UniProt P43005).
T1 sequence (P43005 whole entry): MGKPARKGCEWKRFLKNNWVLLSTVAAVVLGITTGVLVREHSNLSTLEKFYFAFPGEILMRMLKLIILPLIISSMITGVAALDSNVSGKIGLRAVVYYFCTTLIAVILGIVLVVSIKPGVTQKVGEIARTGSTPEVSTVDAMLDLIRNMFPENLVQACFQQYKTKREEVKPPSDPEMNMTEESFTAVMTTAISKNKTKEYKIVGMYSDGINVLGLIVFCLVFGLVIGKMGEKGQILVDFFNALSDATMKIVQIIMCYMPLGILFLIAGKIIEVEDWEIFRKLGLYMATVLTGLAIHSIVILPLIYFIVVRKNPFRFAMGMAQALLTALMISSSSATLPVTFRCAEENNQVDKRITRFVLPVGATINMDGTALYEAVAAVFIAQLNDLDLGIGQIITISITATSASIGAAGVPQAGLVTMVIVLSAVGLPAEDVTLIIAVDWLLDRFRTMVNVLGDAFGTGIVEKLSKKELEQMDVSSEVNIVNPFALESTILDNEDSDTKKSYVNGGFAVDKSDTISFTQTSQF
The experiment in a line: Inhibition of [3H]-D-Asp uptake at human EAAT3 expressed in HEK293 cells measured after 3 mins by TopCount method. Put shortly:
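Stably transfected EAAT1-, EAAT2- or EAAT3-HEK293 lines grown in high-glucose GlutaMAX DMEM with 5% dialyzed FBS, penicillin/streptomycin and […]. Cells were seeded and reached confluence in 16−24 h, then washed in uptake buffer (HBSS, 20 mM HEPES, 1 mM CaCl₂, 1 mM MgCl₂, pH 7.4). Uptake ran 3 min at room temperature with 100 nM [³H]-D-aspartate plus test compound at varied concentrations. Two ice-cold washes, then scintillation counting. IC₅₀ from concentration−inhibition curves, n = 3−5.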

Usually IC50 stands for the point on the concentration scale where inhibition reaches its midpoint. A higher IC50 goes with a need for much substance. `N[C@H](C(=O)O)C(NC(=O)Oc1ccccc1)C(=O)O` (stereo partly specified) gave an IC50 of 316 µM.

The record behind these values is BindingDB's records for doi:10.1021/acs.jmedchem.6b01066 (University of Copenhagen, 2016).
